Results as given in ChEMBL document CHEMBL1926651, “Design, synthesis, antiviral and cytostatic evaluation of novel isoxazolidine nucleotide analogues with a 1,2,3-triazole linker” (Eur J Med Chem, 2012).
The source made the active and inactive calls. The calls are words filed in the database; no cut-off is given here.

Assays:
[1] = test system: Feline coronavirus; test: Antiviral activity against Feline coronavirus infected in CrFK cells assessed as inhibition of viral plaque formation at 250 uM; format: functional, organism-based
How it was run: (§1)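 Confluent host cell monolayers were inoculated with 100 CCID50 of virus in the presence of test compound at serial dilutions (250, 50, 10, … μM). Viral cytopathicity was scored once it reached completion in untreated virus-infected controls.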

[2] = Cytotoxicity against CRFK cells assessed as change in cell morphology up to 100 uM; format: cell-based, Felis catus; settings: cat
How it was run: (§2)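 Uninfected host-cell cultures were examined under the microscope. MCC was taken as the lowest compound concentration producing a detectable alteration of normal cell morphology, assessed at concentrations up to 100 μM.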

[3] = test system: HeLa; test: Cytotoxicity against human HeLa cells 3 days by coulter counting; format: functional; settings: 72 h
How it was run: (§3)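 Cells were suspended at 300,000–500,000 cells/mL and added 1:1 to compound dilutions. Incubation was at 37 °C, 2 days for L1210 and 3 days for CEM, HeLa and HEL. Cells were counted with a Coulter counter. CC50 is the concentration inhibiting cell proliferation by 50%.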

[4] = test system: Felid alphaherpesvirus 1; test: Antiviral activity against Felid herpesvirus 1 infected in CrFK cells assessed as inhibition of viral plaque formation at 250 uM; format: functional, organism-based; how it was run: as §1
[5] = test system: Vero; test: Cytotoxicity against african green monkey Vero cells assessed as change in cell morphology up to 100 uM; format: cell-based; settings: chlorocebus sabaeus; how it was run: as §2
[6] = test system: Human immunodeficiency virus 1; test: Antiviral activity against Human immunodeficiency virus 1 infected in human CEM cells assessed as inhibition of virus-induced giant cell formation after 4 days by microscopic analysis; format: functional, organism-based; settings: CCRF-CEM
How it was run: (§4)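 CEM cells at about 3 × 10⁵ cells/cm³ were infected with 100 CCID50/mL of HIV-1(IIIB) or HIV-2(ROD), then seeded into wells holding test compound dilutions. After 4 days at 37 °C, virus-induced giant cell formation was scored microscopically.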

[7] = test system: HEL; test: Cytotoxicity against human HEL cells 3 days by coulter counting; format: functional; settings: 72 h; how it was run: as §3
[8] = test system: Human alphaherpesvirus 3; test: Antiviral activity against thymidine kinase-positive Varicella Zoster virus Oka infected in human HEL cells assessed as inhibition of viral plaque formation at 250 uM; format: functional, cell-based; settings: strain Oka vaccine
[9] = test system: Mammalian orthoreovirus 1; test: Antiviral activity against Reovirus-1 infected in african green monkey Vero cells assessed as inhibition of viral plaque formation at 250 uM; format: functional, organism-based; how it was run: as §1
[10] = test system: Sindbis virus; test: Antiviral activity against Sindbis virus infected in african green monkey Vero cells assessed as inhibition of viral plaque formation at 250 uM; format: functional, organism-based; how it was run: as §1
[11] = test system: Human alphaherpesvirus 3; test: Antiviral activity against thymidine kinase-deficient Varicella Zoster virus 07/1 infected in human HEL cells assessed as inhibition of viral plaque formation at 250 uM; format: functional, organism-based
[12] = test system: Human immunodeficiency virus 2; test: Antiviral activity against Human immunodeficiency virus 2 infected in human CEM cells assessed as inhibition of virus-induced giant cell formation after 4 days by microscopic analysis; format: functional, organism-based; settings: CCRF-CEM; how it was run: as §4
[13] = test system: Vaccinia virus; test: Antiviral activity against Vaccinia virus infected in human HEL cells assessed as inhibition of viral plaque formation at 250 uM; format: functional, organism-based; settings: Orthopoxvirus vaccinia; how it was run: as §1
[14] = test system: Human alphaherpesvirus 1; test: Antiviral activity against thymidine kinase-deficient acv-resistant Herpes simplex virus 1 KOS infected in human HEL cells assessed as inhibition of viral plaque formation at 250 uM; format: functional, organism-based
[15] = test system: Human betaherpesvirus 5; test: Antiviral activity against Human cytomegalovirus AD169 infected in human HEL cells assessed as inhibition of viral plaque formation at 250 uM; format: functional, organism-based
[16] = test system: Human alphaherpesvirus 1; test: Antiviral activity against Herpes simplex virus 1 KOS infected in human HEL cells assessed as inhibition of viral plaque formation at 250 uM; format: functional, organism-based; how it was run: as §1
[17] = test system: Respiratory syncytial virus; test: Antiviral activity against Respiratory syncytial virus infected in human HeLa cells assessed as inhibition of viral plaque formation at 250 uM; format: functional, organism-based; how it was run: as §1
[18] = test system: Coxsackievirus B4; test: Antiviral activity against Coxsackievirus B4 infected in african green monkey Vero cells assessed as inhibition of viral plaque formation at 250 uM; format: functional, organism-based; how it was run: as §1
[19] = test system: Human betaherpesvirus 5; test: Antiviral activity against Human cytomegalovirus Davis infected in human HEL cells assessed as inhibition of viral plaque formation at 250 uM; format: functional, organism-based
[20] = test system: Coxsackievirus B4; test: Antiviral activity against Coxsackievirus B4 infected in human HeLa cells assessed as inhibition of viral plaque formation at 250 uM; format: functional, organism-based; how it was run: as §1
[21] = test system: L1210; test: Cytotoxicity against mouse L1210 cells 2 days by coulter counting; format: functional; settings: L1210, 48 h; how it was run: as §3
[22] = test system: HeLa; test: Cytotoxicity against human HeLa cells assessed as change in cell morphology up to 100 uM; format: cell-based; how it was run: as §2
[23] = test system: Punta Toro virus; test: Antiviral activity against Punta Toro virus infected in african green monkey Vero cells assessed as inhibition of viral plaque formation at 250 uM; format: functional, organism-based
[24] = test system: MDCK; test: Cytotoxicity against MDCK cells assessed as change in cell morphology up to 100 uM; format: cell-based, Canis lupus familiaris; settings: dog; how it was run: as §2
[25] = test system: Vesicular stomatitis virus; test: Antiviral activity against Vesicular stomatitis virus infected in human HEL cells assessed as inhibition of viral plaque formation at 250 uM; format: functional, organism-based; how it was run: as §1
[26] = test system: Human respirovirus 3; test: Antiviral activity against Parainfluenza-3 virus infected in african green monkey Vero cells assessed as inhibition of viral plaque formation at 250 uM; format: functional, organism-based; how it was run: as §1
[27] = test system: Vesicular stomatitis virus; test: Antiviral activity against Vesicular stomatitis virus infected in human Hela cells assessed as inhibition of viral plaque formation at 250 uM; format: functional, organism-based
[28] = test system: HEL; test: Cytotoxicity against human HEL cells assessed as change in cell morphology up to 100 uM; format: cell-based; how it was run: as §2
[29] = test system: CCRF-CEM; test: Cytotoxicity against human CEM cells 3 days by coulter counting; format: functional; settings: 72 h; how it was run: as §3
[30] = test system: Human alphaherpesvirus 2; test: Antiviral activity against Herpes simplex virus 2 G infected in human HEL cells assessed as inhibition of viral plaque formation at 250 uM; format: functional, organism-based; settings: strain G

Row | Structure (SMILES) | Activity [1] | Activity [2] | CC50 [3] [µM] | Activity [4] | Activity [5] | Activity [6] | CC50 [7] [µM] | Activity [8] | Activity [9] | Activity [10] | Activity [11] | Activity [12] | Activity [13] | Activity [14] | Activity [15] | Activity [16] | Activity [17] | Activity [18] | Activity [19] | Activity [20] | other results
1 | CCOP(=O)(OCC)[C@@H]1C[C@H](n2cc(-c3ccccc3)nn2)ON1C (relative stereo) | inactive | Non-toxic | > 250 | inactive | Non-toxic | inactive | 54 | inactive | inactive | inactive | inactive | inactive | inactive | inactive | inactive | inactive | inactive | inactive | inactive | inactive | CC50 [21]: 172 µM; Activity [22]: Non-toxic; Activity [23]: inactive; Activity [24]: Non-toxic; Activity [25]: inactive; Activity [26]: inactive; Activity [27]: inactive; Activity [28]: Non-toxic; CC50 [29]: > 250 µM; Activity [30]: inactive
2 | CCOP(=O)(OCC)[C@@H]1C[C@H](n2cc(-c3ccccc3F)nn2)ON1C (relative stereo) | inactive | Non-toxic | 247 | inactive | Non-toxic | inactive | 41 | inactive | inactive | inactive | inactive | inactive | inactive | inactive | inactive | inactive | inactive | inactive | inactive | inactive | CC50 [21]: 122 µM; Activity [22]: Non-toxic; Activity [23]: inactive; Activity [24]: Non-toxic; Activity [25]: inactive; Activity [26]: inactive; Activity [27]: inactive; Activity [28]: Non-toxic; CC50 [29]: > 250 µM; Activity [30]: inactive
3 | CCOP(=O)(OCC)[C@@H]1C[C@H](n2cc(-c3cccc(F)c3)nn2)ON1C (relative stereo) | inactive | Non-toxic | 212 | inactive | Non-toxic | inactive | 43 | inactive | inactive | inactive | inactive | inactive | inactive | inactive | inactive | inactive | inactive | inactive | inactive | inactive | CC50 [21]: 104 µM; Activity [22]: Non-toxic; Activity [23]: inactive; Activity [24]: Non-toxic; Activity [25]: inactive; Activity [26]: inactive; Activity [27]: inactive; Activity [28]: Non-toxic; CC50 [29]: > 250 µM; Activity [30]: inactive
4 | CCOP(=O)(OCC)[C@@H]1C[C@H](n2cc(-c3ccc(F)cc3F)nn2)ON1C (relative stereo) | inactive | Non-toxic | 135 | inactive | Non-toxic | inactive | 42 | inactive | inactive | inactive | inactive | inactive | inactive | inactive | inactive | inactive | inactive | inactive | inactive | inactive | CC50 [21]: 124 µM; Activity [22]: Non-toxic; Activity [23]: inactive; Activity [24]: Non-toxic; Activity [25]: inactive; Activity [26]: inactive; Activity [27]: inactive; Activity [28]: Non-toxic; CC50 [29]: ≥ 250 µM; Activity [30]: inactive
5 | CCOP(=O)(OCC)[C@@H]1C[C@H](n2cc(-c3ccccn3)nn2)ON1C (relative stereo) | inactive | Non-toxic | > 250 | inactive | Non-toxic | inactive | 78 | inactive | inactive | inactive | inactive | inactive | inactive | inactive | inactive | inactive | inactive | inactive | inactive | inactive | CC50 [21]: 206 µM; Activity [22]: Non-toxic; Activity [23]: inactive; Activity [24]: Non-toxic; Activity [25]: inactive; Activity [26]: inactive; Activity [27]: inactive; Activity [28]: Non-toxic; CC50 [29]: > 250 µM; Activity [30]: inactive
